Measurements from ChEMBL document CHEMBL2311332, “Epidithiodiketopiperazine as a pharmacophore for protein lysine methyltransferase G9a inhibitors: reducing cytotoxicity by structural simplification” (Bioorg Med Chem Lett, 2013).
Calls of active or inactive are those of the source. The rule behind the calls is not given here.

Columns and labels:
[1] = biological target: T1, Histone-lysine N-methyltransferase EHMT2 (Homo sapiens, UniProt Q96KQ7); test: Inhibition of protein lysine methyltransferase G9a (unknown origin) by ELISA assay
T1 sequence (Q96KQ7 whole entry): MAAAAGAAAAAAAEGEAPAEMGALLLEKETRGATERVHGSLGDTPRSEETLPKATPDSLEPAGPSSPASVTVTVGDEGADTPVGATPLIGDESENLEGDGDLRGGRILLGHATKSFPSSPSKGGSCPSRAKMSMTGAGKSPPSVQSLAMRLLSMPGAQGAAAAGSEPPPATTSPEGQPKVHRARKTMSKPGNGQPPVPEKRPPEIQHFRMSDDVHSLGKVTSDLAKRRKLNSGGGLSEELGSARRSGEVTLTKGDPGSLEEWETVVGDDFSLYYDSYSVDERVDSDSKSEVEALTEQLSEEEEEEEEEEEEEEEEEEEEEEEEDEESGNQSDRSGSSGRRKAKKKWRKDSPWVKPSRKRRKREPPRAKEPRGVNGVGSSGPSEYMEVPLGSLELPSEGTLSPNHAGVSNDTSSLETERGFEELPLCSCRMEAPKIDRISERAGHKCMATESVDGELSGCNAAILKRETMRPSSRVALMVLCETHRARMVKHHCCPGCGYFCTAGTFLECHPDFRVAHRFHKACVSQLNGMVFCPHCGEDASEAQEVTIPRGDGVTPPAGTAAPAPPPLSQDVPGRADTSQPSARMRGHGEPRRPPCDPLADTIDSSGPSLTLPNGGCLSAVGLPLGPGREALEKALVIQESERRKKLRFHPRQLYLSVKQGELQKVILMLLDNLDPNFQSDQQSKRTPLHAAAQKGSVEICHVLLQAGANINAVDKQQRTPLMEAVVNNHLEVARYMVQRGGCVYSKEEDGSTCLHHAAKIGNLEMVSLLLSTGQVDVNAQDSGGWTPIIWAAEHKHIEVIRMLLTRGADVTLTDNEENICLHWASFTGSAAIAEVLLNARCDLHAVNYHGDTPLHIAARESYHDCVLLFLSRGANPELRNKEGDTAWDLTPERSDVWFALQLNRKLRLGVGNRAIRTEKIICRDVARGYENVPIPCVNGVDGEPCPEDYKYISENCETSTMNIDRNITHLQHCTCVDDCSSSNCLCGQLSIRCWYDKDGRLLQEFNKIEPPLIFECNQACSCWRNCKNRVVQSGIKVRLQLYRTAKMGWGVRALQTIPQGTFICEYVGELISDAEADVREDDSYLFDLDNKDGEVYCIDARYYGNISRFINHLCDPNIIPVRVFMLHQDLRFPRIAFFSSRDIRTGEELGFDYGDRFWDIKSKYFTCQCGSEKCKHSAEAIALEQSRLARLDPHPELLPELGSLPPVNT

[2] = biological target: T1, Histone-lysine N-methyltransferase EHMT2; test: Inhibition of protein lysine methyltransferase G9a (unknown origin) by modified ELISA assay
HL-60 = test: Cytotoxicity against human HL60 cells at 3 to 30 uM after 4 hrs by Alamar Blue assay; type: cell-based; conditions: hl-60, 4 h
Procedure, shortened: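 HL-60 cells were exposed to the derivatives for 4 h. Cell viability was then read by alamarBlue.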

[3] = biological target: Thioredoxin reductase (Homo sapiens) (UniProt Q16881+Q9NNW7+Q86VQ6); test: Inhibition of thioredoxin reductase (unknown origin) assessed as reduction of DTNB at 10 uM; type: protein assay

Row | IC50 [1] [µM] | Compound | IC50 [2] [µM] | Activity (HL-60) | inhibition [3]
1 | > 50 | CN1C(=O)[C@H]2C[C@]3([C@]45C[C@@H]6C(=O)N(C)[C@H](CO)C(=O)N6[C@H]4Nc4ccccc45)c4ccccc4N[C@@H]3N2C(=O)[C@H]1CO | > 100 | – | –
2 | – | CN1C(=O)[C@]23C[C@@]4([C@@]56C[C@]78SS[C@](CO)(C(=O)N7[C@@H]5Nc5ccccc56)N(C)C8=O)c5ccccc5N[C@H]4N2C(=O)[C@@]1(CO)SS3 | 6.4 | – | –
3 | – | CN1C(=O)[C@@]23C[C@@H]4c5ccccc5N[C@@H]4N2C(=O)[C@@]1(CO[Si](C)(C)C(C)(C)C)SS3 | 3.3 | – | –
4 | – | CN1C(=O)[C@]23C[C@H]4c5ccccc5N[C@H]4N2C(=O)[C@]1(CO[Si](C)(C)C(C)(C)C)SS3 | 23.5 | – | –
5 | – | CN1C(=O)[C@@]23C[C@]4([C@]56C[C@@]78S[C@](CO)(C(=O)N7[C@H]5Nc5ccccc56)N(C)C8=O)c5ccccc5N[C@@H]4N2C(=O)[C@@]1(CO)S3 | > 100 | – | –
6 | – | CN1C(=O)[C@@]2(S)C[C@]3([C@]45C[C@]6(S)C(=O)N(C)[C@](S)(CO)C(=O)N6[C@H]4Nc4ccccc45)c4ccccc4N[C@@H]3N2C(=O)[C@@]1(S)CO | 27.1 | – | –
7 | – | CN1C(=O)[C@@]23C[C@]4([C@]56C[C@@]78SS[C@](CO[Si](C)(C)C(C)(C)C)(C(=O)N7[C@H]5Nc5ccccc56)N(C)C8=O)c5ccccc5N[C@@H]4N2C(=O)[C@@]1(CO[Si](C)(C)C(C)(C)C)SS3 | 7.2 | – | –
8 | – | CN1C(=O)[C@@H]2C[C@@]3([C@@]45C[C@H]6C(=O)N(C)[C@@H](CO)C(=O)N6[C@@H]4Nc4ccccc45)c4ccccc4N[C@H]3N2C(=O)[C@@H]1CO | > 100 | – | –
9 | – | CN1C(=O)C2(S)CCCN2C(=O)C1(S)CO (racemic) | 13.1 | Non-toxic | –
10 | – | CN1C(=O)C23CCCN2C(=O)C1(CO)SS3 (racemic) | 5.2 | Non-toxic | inactive
11 | – | CN1C(=O)C23CCCN2C(=O)C1(CO)SSS3 (racemic) | 5.3 | Non-toxic | inactive
12 | – | CN1C(=O)[C@@]23C[C@]4([C@]56C[C@@]78SS[C@@](CO)(C(=O)N7[C@H]5Nc5ccccc56)N(C)C8=O)c5ccccc5N[C@@H]4N2C(=O)[C@]1(CO)SS3 [CHAETOCIN] | 7.2 | – | –
